The source made the active and inactive calls. The calls are words filed in the database; no cut-off is given here.
How the values were obtained:
[1] = target: Nuclear factor NF-kappa-B complex (Homo sapiens) (UniProt Q00653+P19838+Q04206); assay: Inhibition of NF-kappaB in human HepG2 cells assessed as inhibition of TNF-alpha-induced luciferase reporter gene expression at 10 uM preincubated for 1 hr followed by TNF-alpha stimulation measured after 4 hrs relative to control; format: cell-based
Summary of the method: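 HepG2 cells stably carrying an NF-κB-luciferase reporter, grown in DMEM with 10% FBS and penicillin/streptomycin at 37 °C, 5% CO2. Seeded overnight at 5 × 10^4 cells/well (24-well), preincubated 1 h with compound at 10 μM, then stimulated with TNFα (10 ng/mL) for 4 h. Luciferase activity read in cell lysates; mean ± SEM, n = 3.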

HepG2 = assay: Cytotoxicity against human HepG2 cells at 10 uM; format: cell-based; details: hepg2, 10 µM

Nuclear factor NF-kappa-B complex (Homo sapiens), sequence (P19838 whole entry, looked up): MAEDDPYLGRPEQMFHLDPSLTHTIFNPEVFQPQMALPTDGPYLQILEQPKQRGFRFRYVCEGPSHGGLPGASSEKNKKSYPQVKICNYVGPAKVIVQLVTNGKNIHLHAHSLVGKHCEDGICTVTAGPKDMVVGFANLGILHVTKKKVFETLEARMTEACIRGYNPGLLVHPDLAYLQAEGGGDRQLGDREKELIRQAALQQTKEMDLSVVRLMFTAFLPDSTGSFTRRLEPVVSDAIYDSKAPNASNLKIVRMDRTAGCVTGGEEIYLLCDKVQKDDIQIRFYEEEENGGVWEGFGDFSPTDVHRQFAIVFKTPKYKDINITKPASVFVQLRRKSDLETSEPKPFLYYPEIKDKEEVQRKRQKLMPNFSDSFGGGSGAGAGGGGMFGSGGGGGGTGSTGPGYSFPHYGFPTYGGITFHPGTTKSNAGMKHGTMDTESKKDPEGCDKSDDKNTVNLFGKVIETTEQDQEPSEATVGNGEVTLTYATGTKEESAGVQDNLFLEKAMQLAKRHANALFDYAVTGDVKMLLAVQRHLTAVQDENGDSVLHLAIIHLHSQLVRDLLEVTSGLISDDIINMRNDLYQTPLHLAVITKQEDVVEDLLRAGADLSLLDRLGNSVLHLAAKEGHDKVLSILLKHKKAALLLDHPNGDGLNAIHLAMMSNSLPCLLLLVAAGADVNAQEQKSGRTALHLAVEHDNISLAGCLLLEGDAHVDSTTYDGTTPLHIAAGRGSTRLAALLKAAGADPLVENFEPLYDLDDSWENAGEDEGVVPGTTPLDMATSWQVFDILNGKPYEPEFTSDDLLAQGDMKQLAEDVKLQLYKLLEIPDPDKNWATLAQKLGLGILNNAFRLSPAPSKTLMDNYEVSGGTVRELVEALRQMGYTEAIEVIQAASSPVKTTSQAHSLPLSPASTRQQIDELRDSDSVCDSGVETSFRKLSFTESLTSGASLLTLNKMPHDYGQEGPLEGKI
Nuclear factor NF-kappa-B complex (Homo sapiens), sequence (Q00653 whole entry, looked up): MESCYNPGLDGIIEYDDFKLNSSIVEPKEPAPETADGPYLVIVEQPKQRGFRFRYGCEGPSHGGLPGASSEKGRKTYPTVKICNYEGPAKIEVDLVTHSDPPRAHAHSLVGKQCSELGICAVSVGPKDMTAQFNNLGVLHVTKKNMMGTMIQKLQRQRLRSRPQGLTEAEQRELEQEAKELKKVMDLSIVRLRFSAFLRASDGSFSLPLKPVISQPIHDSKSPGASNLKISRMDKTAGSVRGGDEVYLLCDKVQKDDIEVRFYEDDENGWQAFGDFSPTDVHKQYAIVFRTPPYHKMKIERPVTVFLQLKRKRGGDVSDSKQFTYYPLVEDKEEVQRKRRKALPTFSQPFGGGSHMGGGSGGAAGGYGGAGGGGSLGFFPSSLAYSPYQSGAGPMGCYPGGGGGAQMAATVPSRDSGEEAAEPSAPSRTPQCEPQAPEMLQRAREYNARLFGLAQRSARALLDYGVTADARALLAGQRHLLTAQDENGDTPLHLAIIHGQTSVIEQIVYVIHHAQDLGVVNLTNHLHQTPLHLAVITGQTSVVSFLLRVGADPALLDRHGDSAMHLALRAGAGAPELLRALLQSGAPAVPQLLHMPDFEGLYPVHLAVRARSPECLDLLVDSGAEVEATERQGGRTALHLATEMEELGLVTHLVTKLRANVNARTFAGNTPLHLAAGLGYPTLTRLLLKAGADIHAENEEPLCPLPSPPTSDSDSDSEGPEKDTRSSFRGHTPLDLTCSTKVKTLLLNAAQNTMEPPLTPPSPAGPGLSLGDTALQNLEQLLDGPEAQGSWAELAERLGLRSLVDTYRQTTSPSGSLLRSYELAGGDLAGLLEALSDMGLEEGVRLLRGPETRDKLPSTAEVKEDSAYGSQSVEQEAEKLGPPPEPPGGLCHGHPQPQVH
Nuclear factor NF-kappa-B complex (Homo sapiens), sequence (Q04206 whole entry, looked up): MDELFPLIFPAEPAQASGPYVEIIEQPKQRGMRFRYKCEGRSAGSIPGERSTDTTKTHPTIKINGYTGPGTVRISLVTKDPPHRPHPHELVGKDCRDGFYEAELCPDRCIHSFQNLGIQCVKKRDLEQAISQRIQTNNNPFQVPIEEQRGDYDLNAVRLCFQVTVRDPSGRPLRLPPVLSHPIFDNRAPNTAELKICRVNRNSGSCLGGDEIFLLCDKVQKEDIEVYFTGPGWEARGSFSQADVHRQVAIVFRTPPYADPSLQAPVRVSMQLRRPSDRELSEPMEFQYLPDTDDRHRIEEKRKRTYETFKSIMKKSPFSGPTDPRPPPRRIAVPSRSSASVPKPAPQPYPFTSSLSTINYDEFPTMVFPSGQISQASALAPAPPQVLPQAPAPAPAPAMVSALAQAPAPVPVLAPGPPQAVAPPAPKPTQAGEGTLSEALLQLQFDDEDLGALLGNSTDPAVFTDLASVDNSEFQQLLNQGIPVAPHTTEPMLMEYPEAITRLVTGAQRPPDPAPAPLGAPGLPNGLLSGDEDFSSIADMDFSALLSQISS

| inhibition [1] | Structure (SMILES) | Activity (HepG2) |
| --- | --- | --- |
| inactive | C=C1[C@@H]([C@@]2(C)C=CC(=O)OC(C)(C)[C@@H]2CC(=O)OC)[C@@H](OC(C)=O)[C@H](OC(=O)c2ccccc2)[C@@]2(C)[C@H](C3=CC(=O)NC3)C[C@H]3O[C@]132 (relative stereo) | Non-toxic |
| 64% | C=C1[C@@H]([C@@]2(C)C=CC(=O)OC(C)(C)[C@@H]2CC(=O)OC)[C@@H](OC(C)=O)[C@H](OC(=O)C(C)CC)[C@@]2(C)[C@H](C3=CC(=O)NC3)C[C@H]3O[C@]132 (stereo not given in full) | Non-toxic |
| inactive | C=C1[C@@H]([C@@]2(C)C=CC(=O)OC(C)(C)[C@@H]2CC(=O)OC)[C@@H](OC(C)=O)[C@H](OC(=O)C(C)CC)[C@@]2(C)[C@H](C3=CCNC3=O)C[C@H]3O[C@]132 (stereo not given in full) | Non-toxic |
| inactive | C=C1[C@@H]([C@@]2(C)C=CC(=O)OC(C)(C)[C@@H]2CC(=O)OC)[C@@H](OC(C)=O)[C@H](OC(=O)c2ccccc2)[C@@]2(C)[C@H](C3=CCN(C)C3=O)C[C@H]3O[C@]132 | Non-toxic |
| inactive | C=C1[C@@H]([C@@]2(C)C=CC(=O)OC(C)(C)[C@@H]2CC(=O)OC)[C@@H](OC(C)=O)[C@H](OC(=O)c2ccccc2)[C@@]2(C)[C@H](C3=CCNC3=O)C[C@H]3O[C@]132 (relative stereo) | Non-toxic |
